Entries after “also recorded” stand apart in the source; their conditions may differ.
Tests used:
human 5-HT6 receptors = human 5-HT6 receptors (Homo sapiens, UniProt P50406); assay: biochemical; assay type: binding
SH-SY5Y cells [1] = assay: MTT cell viability assay; assay type: cell-based, human; conditions: SH-SY5Y, 5 µM, 10 µM and 25 µM, 24 h, MTT
How it was run: (§1)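 SH-SY5Y cells were seeded at 5 × 10³ per well, grown 24 h, then given test compound at 5, 10 or 25 µM for 24 h, in triplicate. A solvent control was included, and 10% SDS added 1 h before the end served as the death control. MTT at 0.5 mg/mL ran 4 h at 37 °C, followed by overnight solubilization in 10% SDS/0.1 M HCl and A570. Results are % MTT reduction versus the negative control (100%); 3 experiments, one-way ANOVA.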

SH-SY5Y cells [2] = assay: Autophagy induction by LC3 immunofluorescence; assay type: cell-based, human; conditions: for number of autophagosomes per cell / percentage of cells with autophagosomes (LC3-positive punctate pattern): SH-SY5Y, 25 µM, 24 h, vs control; for capacity to induce autophagy: neuroblastoma SH-SY5Y cell line
How it was run: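 SH-SY5Y cells were grown on coverslips at 20–40% confluence for 24 h, then given test compound at 25 µM for 24 h. Fixation used 4% paraformaldehyde plus DAPI for 20 min. Cells were permeabilized with 0.1% Triton, blocked in 3% BSA, and stained with anti-LC3A/B (1:400, overnight 4 °C) then Alexa 488 secondary. Images at 20x. Cells with LC3 puncta were counted against DAPI nuclei, and puncta per cell by 3D object counting.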

5-HT6R = 5-HT6R protein levels by Western blot; assay type: cell-based, human; conditions: SH-SY5Y, 24 h, densitometry vs control; Rapamycin 100 nM
How it was run: (§2)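 Test compound was diluted in medium from a 5 mM DMSO stock and applied to SH-SY5Y cells for 24 h, after 24 h growth and a PBS wash. Controls were untreated medium and rapamycin. Cells were lysed in RIPA with protease/phosphatase inhibitors and protein measured by BCA. Equal protein was run on 6%/12% SDS-PAGE, then PVDF, 3% BSA block, primary overnight 4 °C, ECL. Densitometry; n≥3, mean ± SEM, one-way ANOVA with Tukey.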

LC3 and p62 = assay: Common autophagy pathway protein levels; assay type: cell-based, human; conditions: SH-SY5Y, 24 h, vs control; Rapamycin 100 nM
How it was run: as §2

mTOR pathway = mTOR pathway protein phosphorylation by Western blot; assay type: cell-based, human; conditions: SH-SY5Y, 24 h, vs control; Rapamycin 100 nM
How it was run: as §2

receptor 5-HT6 = conditions: reported for the endogenous ligand; cited from earlier work
MTT cell viability assay = assay type: cell-based, human; conditions: human, SH-SY5Y neuroblastoma cells
How it was run: as §1

[3] = Preliminary zebrafish larvae viability assay; conditions: in vivo, other: larvae exposed to the compound at 2–50 µM

Chain of human 5-HT6 receptors (P50406 whole entry): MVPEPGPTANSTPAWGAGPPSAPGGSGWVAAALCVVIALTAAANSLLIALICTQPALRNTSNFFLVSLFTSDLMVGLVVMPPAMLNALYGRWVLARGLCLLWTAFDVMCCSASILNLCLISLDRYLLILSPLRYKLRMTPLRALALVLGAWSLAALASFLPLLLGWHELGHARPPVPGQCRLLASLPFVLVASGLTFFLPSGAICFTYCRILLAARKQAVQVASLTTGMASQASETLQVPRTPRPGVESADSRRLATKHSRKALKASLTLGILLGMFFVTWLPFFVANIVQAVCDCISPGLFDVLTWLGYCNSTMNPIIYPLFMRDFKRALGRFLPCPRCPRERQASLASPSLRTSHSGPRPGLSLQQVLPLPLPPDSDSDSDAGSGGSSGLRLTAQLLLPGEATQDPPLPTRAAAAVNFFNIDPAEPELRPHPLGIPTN

Row | SMILES | IC50 (human 5-HT6 receptors) [nM] | Ki (human 5-HT6 receptors) [nM] | cytotoxicity / cellular viability (in words) (SH-SY5Y cells [1]) | number of autophagosomes per cell (SH-SY5Y cells [2]) | percentage of cells with autophagosomes (LC3-positive punctate pattern) (SH-SY5Y cells [2]) | capacity to induce autophagy (SH-SY5Y cells [2]) | expression levels of 5-HT6R (5-HT6R) | LC3-II/LC3-I ratio (LC3 and p62) | p62 levels (LC3 and p62) | total LC3-II levels (LC3 and p62) | phosphorylated levels of BECN1 (Ser30) (mTOR pathway) | phosphorylated levels of ULK1 (Ser757) (mTOR pathway) | phosphorylated levels of mTOR (Ser2448) (mTOR pathway) | Ki (receptor 5-HT6) [nM] | viability at 24 h, 25 µM (MTT cell viability assay) [%] | viability at 48 h [3] [%]
1 | COc1ccccc1N1CCN(CC(O)c2nn(S(=O)(=O)c3cccc4ccccc34)c3ccccc23)CC1 (stereo not shown) [PUC-55, 2-(4-(2-methoxyphenyl)piperazin-1-yl)-1-(1-(naphthalen-1-ylsulfonyl)-1H-indazol-3-yl)ethan-1-ol] | 39 | 37.5 | high cellular viability; also recorded: do not induce cytotoxicity; also recorded: do not cause toxicity | significant increase | significantly higher percentage | potent autophagy-inducing activity | increases significantly; also recorded: significantly increased | significant increase | significantly decreased | significantly increased | significantly increased | significantly decreases | significantly decreases |  |  | 
2 | CO[C@H]1C[C@@H]2CC[C@@H](C)[C@@](O)(O2)C(=O)C(=O)N2CCCC[C@H]2C(=O)O[C@H]([C@H](C)C[C@@H]2CC[C@@H](O)[C@H](OC)C2)CC(=O)[C@H](C)/C=C(\C)[C@@H](O)[C@@H](OC)C(=O)[C@H](C)C[C@H](C)/C=C/C=C/C=C/1C [Rapamycin, reference compound] |  |  |  |  |  |  | did not modify the expression levels; also recorded: did not produce significant changes | significant increase | significantly decreased | significantly increased | significantly increased | significantly decreases | significantly decreases |  |  | 
4 | COc1ccccc1N1CCN(CC(O)c2cn(S(=O)(=O)c3cccc4ccccc34)c3ccccc23)CC1 (stereo not shown) [PUC-10, 2-(4-(2-methoxyphenyl)piperazin-1-yl)-1-(1-(naphthalen-1-ylsulfonyl)-1 H-indol-3-yl)ethan-1-ol] |  |  | do not induce cytotoxicity; also recorded: do not cause toxicity | significant increase | significantly higher percentage | high capacity to induce autophagy | increases significantly; also recorded: significantly increased | significant increase | significantly decreased | significantly increased | significantly increased | significantly decreases | significantly decreases |  | > 90 | ~85
